Active and inactive are the calls of the source. The rule behind the calls is not given here.
How the values were obtained:
[1] = target: T1, NUAK family SNF1-like kinase 2 (Homo sapiens) (UniProt Q9H093); experiment: Inhibition of NUAK2 (unknown origin) at 10 uM using CHKtide as substrate in presence of ATP measured after 60 mins by ADP-Glo assay
T1 sequence (whole entry): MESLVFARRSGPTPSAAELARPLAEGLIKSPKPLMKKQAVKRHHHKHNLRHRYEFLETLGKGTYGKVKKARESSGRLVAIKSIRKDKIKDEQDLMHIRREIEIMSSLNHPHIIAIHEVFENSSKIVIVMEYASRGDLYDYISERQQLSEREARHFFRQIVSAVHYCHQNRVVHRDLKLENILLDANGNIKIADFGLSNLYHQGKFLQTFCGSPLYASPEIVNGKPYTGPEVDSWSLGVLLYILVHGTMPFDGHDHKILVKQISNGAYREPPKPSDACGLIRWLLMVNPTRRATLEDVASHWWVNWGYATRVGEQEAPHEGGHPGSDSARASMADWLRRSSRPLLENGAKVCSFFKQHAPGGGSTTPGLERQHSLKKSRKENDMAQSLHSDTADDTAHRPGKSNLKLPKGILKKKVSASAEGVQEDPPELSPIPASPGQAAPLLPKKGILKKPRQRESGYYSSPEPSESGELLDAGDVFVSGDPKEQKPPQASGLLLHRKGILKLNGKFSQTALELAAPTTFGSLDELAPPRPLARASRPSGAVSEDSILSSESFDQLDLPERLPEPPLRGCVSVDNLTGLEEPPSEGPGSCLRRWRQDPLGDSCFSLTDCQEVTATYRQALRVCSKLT

[2] = target: T2, NUAK family SNF1-like kinase 1 (Homo sapiens) (UniProt O60285); experiment: Inhibition of NUAK1 (unknown origin) at 10 uM using CHKtide as substrate in presence of ATP measured after 60 mins by ADP-Glo assay
T2 sequence (whole entry): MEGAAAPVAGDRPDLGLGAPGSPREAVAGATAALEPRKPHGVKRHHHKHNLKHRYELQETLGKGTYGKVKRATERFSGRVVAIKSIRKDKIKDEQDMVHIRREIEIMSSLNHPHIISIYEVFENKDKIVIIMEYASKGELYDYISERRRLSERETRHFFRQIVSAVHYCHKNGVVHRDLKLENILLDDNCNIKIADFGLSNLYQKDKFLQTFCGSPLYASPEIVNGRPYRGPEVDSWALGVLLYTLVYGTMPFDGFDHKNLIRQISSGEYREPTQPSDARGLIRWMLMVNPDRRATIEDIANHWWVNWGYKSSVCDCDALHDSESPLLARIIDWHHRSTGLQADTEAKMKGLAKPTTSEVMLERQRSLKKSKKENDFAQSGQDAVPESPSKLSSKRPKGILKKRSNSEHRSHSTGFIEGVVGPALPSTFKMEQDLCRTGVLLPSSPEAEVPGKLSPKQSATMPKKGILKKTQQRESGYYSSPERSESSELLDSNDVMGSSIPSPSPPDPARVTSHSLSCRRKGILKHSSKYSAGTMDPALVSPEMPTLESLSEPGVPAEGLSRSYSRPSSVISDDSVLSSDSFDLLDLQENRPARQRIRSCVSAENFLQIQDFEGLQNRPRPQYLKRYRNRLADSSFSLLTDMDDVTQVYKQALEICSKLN

[3] = test system: U2OS; experiment: Antiproliferative activity against human U2OS cells assessed as reduction in cell viability at 10 uM measured after 1 to 5 days by MTT assay; format: functional; conditions: time 1-5 day
In short: (§1)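 MTT viability read daily over 1–5 days of exposure to 10 μM compound; mean ± SD, n = 3.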

[4] = test system: HCT-116; experiment: Induction of apoptosis in human HCT-116 cells assessed as late apoptotic cells at 10 uM measured after 48 hrs by Annexin V-FITC/PI staining based flow cytometry method (reference value: 1.6%); format: functional
[5] = test system: SW480; experiment: Antiproliferative activity against human SW480 cells at 2.5 to 10 uM measured after 48 hrs by EdU staining based assay; format: functional, cell-based; conditions: dose 2.5-10 µM
In short: (§2)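 Cells exposed to a range of compound concentrations for 48 h, then EdU click-chemistry staining with DAPI counterstain. Confocal high-content imaging; DAPI-positive nuclei counted as total and EdU-positive as proliferating.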

[6] = test system: SW480; experiment: Induction of apoptosis in human SW480 cells assessed as necrotic cells at 10 uM measured after 48 hrs by Annexin V-FITC/PI staining based flow cytometry method (reference value: 1.4%); format: functional
[7] = test system: U2OS; experiment: Induction of apoptosis in human U2OS cells assessed as necrotic cells at 10 uM measured after 48 hrs by Annexin V-FITC/PI staining based flow cytometry method (reference value: 0.4%); format: functional
[8] = test system: HCT-116; experiment: Induction of apoptosis in human HCT-116 cells assessed as viable cells at 10 uM measured after 48 hrs by Annexin V-FITC/PI staining based flow cytometry method (reference value: 95.4%); format: functional; conditions: read-out: Activity
[9] = test system: U2OS; experiment: Induction of apoptosis in human U2OS cells assessed as viable cells at 10 uM measured after 48 hrs by Annexin V-FITC/PI staining based flow cytometry method (reference value: 95.5%); format: functional; conditions: read-out: Activity
[10] = test system: SW480; experiment: Induction of apoptosis in human SW480 cells assessed as early apoptotic cells at 10 uM measured after 48 hrs by Annexin V-FITC/PI staining based flow cytometry method (reference value: 2.6%); format: functional
[11] = test system: SW480; experiment: Induction of apoptosis in human SW480 cells assessed as late apoptotic cells at 10 uM measured after 48 hrs by Annexin V-FITC/PI staining based flow cytometry method (reference value: 2.8%); format: functional
[12] = test system: SW480; experiment: Induction of apoptosis in human SW480 cells assessed as viable cells at 10 uM measured after 48 hrs by Annexin V-FITC/PI staining based flow cytometry method (reference value: 93.2%); format: functional; conditions: read-out: Activity
[13] = test system: U2OS; experiment: Induction of apoptosis in human U2OS cells assessed as late apoptotic cells at 10 uM measured after 48 hrs by Annexin V-FITC/PI staining based flow cytometry method (reference value: 1.3%); format: functional
[14] = test system: SW480; experiment: Antiproliferative activity against human SW480 cells assessed as reduction in cell viability at 10 uM measured after 1 to 5 days by MTT assay relative to control; format: functional, cell-based; conditions: time 1-5 day; in short: as §1
[15] = test system: U2OS; experiment: Antiproliferative activity against human U2OS cells at 2.5 to 10 uM measured after 48 hrs by EdU staining based assay; format: functional, cell-based; conditions: dose 2.5-10 µM; in short: as §2
[16] = test system: HCT-116; experiment: Induction of apoptosis in human HCT-116 cells assessed as early apoptotic cells at 10 uM measured after 48 hrs by Annexin V-FITC/PI staining based flow cytometry method (reference value: 0.8%); format: functional
[17] = test system: U2OS; experiment: Induction of apoptosis in human U2OS cells assessed as early apoptotic cells at 10 uM measured after 48 hrs by Annexin V-FITC/PI staining based flow cytometry method (reference value: 2.8%); format: functional
[18] = test system: HCT-116; experiment: Antiproliferative activity against human HCT-116 cells assessed as reduction in cell viability at 10 uM measured after 1 to 5 days by MTT assay relative to control; format: functional, cell-based; conditions: time 1-5 day; in short: as §1
[19] = test system: HCT-116; experiment: Induction of apoptosis in human HCT-116 cells assessed as necrotic cells at 10 uM measured after 48 hrs by Annexin V-FITC/PI staining based flow cytometry method (reference value: 2.2%); format: functional
[20] = test system: HCT-116; experiment: Antiproliferative activity against human HCT-116 cells at 2.5 to 10 uM measured after 48 hrs by EdU staining based assay; format: functional, cell-based; conditions: dose 2.5-10 µM; in short: as §2

## CCC(=O)Nc1cccc(Oc2nc(Nc3ccc(N4CCCC4)cc3)ncc2Cl)c1
[1]
  inhibition: inactive
[2]
  inhibition: inactive
[3]
  inhibition at 10 µM: 38.5%

## CCC(=O)Nc1cccc(Oc2nc(Nc3ccc(N(CC)CC)cc3OC)ncc2Cl)c1
[1]
  inhibition: inactive
[2]
  inhibition: 10.8%
[3]
  inhibition at 10 µM: 8.69%

## CCC(=O)Nc1cccc(Oc2nc(Nc3ccc(N4CCC(C)CC4)cc3)ncc2Cl)c1
[1]
  inhibition: 24.8%
[2]
  inhibition: 13.4%
[3]
  inhibition at 10 µM: 44.2%

## CCC(=O)Nc1cccc(Oc2nc(Nc3ccc(N4CCCCC4)cc3)ncc2Cl)c1
[1]
  inhibition: 72.3%
[2]
  inhibition: 86%
[3]
  inhibition at 10 µM: 48.4%

## CCC(=O)Nc1cccc(Oc2nc(Nc3ccc(N4CCC(OC)CC4)cc3OC)ncc2Cl)c1
[1]
  inhibition: inactive
[2]
  inhibition: 5.08%
[3]
  inhibition at 10 µM: 10.8%

## CCC(=O)Nc1cccc(Oc2nc(Nc3ccc(N4CCN(C)CC4)cc3OC)ncc2Cl)c1
[4]
  Activity: 13.7%
[5]
  Activity: Active
[6]
  Activity: 0.8%
[7]
  Activity: 0.4%
[8]
  viability at 10 µM: 80.2%
[9]
  viability at 10 µM: 90.8%
[10]
  Activity: 2%
[11]
  Activity: 2.7%
[12]
  viability at 10 µM: 94.5%
[13]
  Activity: 2.6%
[14]
  Activity: Active
[15]
  Activity: Active
[16]
  Activity: 2.9%
[1]
  inhibition: 84.8%
[17]
  Activity: 6.2%
[2]
  inhibition: 85.8%
[18]
  Activity: Active
[19]
  Activity: 3.2%
[3]
  inhibition at 10 µM: 47.3%
[20]
  Activity: Active

## CCC(=O)Nc1cccc(Oc2nc(Nc3ccc(N(CC)CC)cc3)ncc2Cl)c1
[1]
  inhibition: 21.2%
[2]
  inhibition: 54.4%
[3]
  inhibition at 10 µM: 38.8%

## CCC(=O)Nc1cccc(Oc2nc(Nc3ccc(N4CCCCC4)cc3OC)ncc2Cl)c1
[1]
  inhibition: inactive
[2]
  inhibition: 13.9%
[3]
  inhibition at 10 µM: 12.9%

## CCC(=O)Nc1cccc(Oc2nc(Nc3ccc(N4CCC(C)CC4)cc3OC)ncc2Cl)c1
[1]
  inhibition: inactive
[2]
  inhibition: 9.2%
[3]
  inhibition at 10 µM: 20.9%

## CCC(=O)Nc1cccc(Oc2nc(Nc3ccc(N4CCN(C)CC4)cc3Cl)ncc2Cl)c1
[1]
  inhibition: 69.1%
[2]
  inhibition: 71.5%
[3]
  inhibition at 10 µM: 34.8%

## CCC(=O)Nc1cccc(Oc2nc(Nc3ccc(N4CCCC4)cc3OC)ncc2Cl)c1
[1]
  inhibition: inactive
[2]
  inhibition: 25.8%
[3]
  inhibition at 10 µM: 18.5%

## CCC(=O)Nc1cccc(Oc2nc(Nc3ccc(N(C)C)cc3)ncc2Cl)c1
[1]
  inhibition: 31.7%
[2]
  inhibition: 72.6%
[3]
  inhibition at 10 µM: 60.3%

## CCC(=O)Nc1cccc(Oc2nc(Nc3ccc(N4CCOCC4)cc3OC)ncc2Cl)c1
[1]
  inhibition: 8.45%
[2]
  inhibition: 65.6%
[3]
  inhibition at 10 µM: 9.7%

## Cc1nc(Nc2cnn(C3CCNCC3)c2)nc2c1N(C)C(=O)c1cc3ccccc3cc1N2C
[1]
  inhibition: 15.6%
[2]
  inhibition: 78.3%
[3]
  inhibition at 10 µM: 38.6%

## CCCN(CCC)c1ccc(Nc2ncc(Cl)c(Oc3cccc(NC(=O)CC)c3)n2)cc1
[1]
  inhibition: inactive
[2]
  inhibition: 9.3%
[3]
  inhibition at 10 µM: 23.9%

## CCC(=O)Nc1cccc(Oc2nc(Nc3ccc(N(C)C)cc3OC)ncc2Cl)c1
[1]
  inhibition: 15%
[2]
  inhibition: 80.6%
[3]
  inhibition at 10 µM: 4.83%

## CCCN(CCC)c1ccc(Nc2ncc(Cl)c(Oc3cccc(NC(=O)CC)c3)n2)c(OC)c1
[1]
  inhibition: inactive
[2]
  inhibition: inactive
[3]
  inhibition at 10 µM: 33.8%

## CCC(=O)Nc1cccc(Oc2nc(Nc3ccc(N4CCC(OC)CC4)cc3)ncc2Cl)c1
[1]
  inhibition: 53.4%
[2]
  inhibition: 86.5%
[3]
  inhibition at 10 µM: 48.7%

## CCC(=O)Nc1cccc(Oc2ccnc(Nc3ccc(N4CCN(C)CC4)cc3)n2)c1
[1]
  inhibition: 48.8%
[2]
  inhibition: 85.6%
[3]
  inhibition at 10 µM: 24%

## CCC(=O)Nc1cccc(Oc2nc(Nc3ccc(N4CCOCC4)cc3)ncc2Cl)c1
[1]
  inhibition: 43.5%
[2]
  inhibition: 70.9%
[3]
  inhibition at 10 µM: 61.3%

From ChEMBL document CHEMBL4813921, “Optimization of WZ4003 as NUAK inhibitors against human colorectal cancer” (Eur J Med Chem, 2021)
